Measured values: ChEMBL document CHEMBL1139436, “Quantitative structure-activity relationship of sesquiterpene lactones as inhibitors of the transcription factor NF-kappaB” (J Med Chem, 2004)

How the values were obtained:
[1] = biological target: T1, Nuclear factor NF-kappa-B complex (Homo sapiens) (UniProt Q00653+P19838+Q04206); experiment: (§1) Concentration required for complete inhibition of Nuclear factor kappa B DNA binding; type: protein-complex assay
Summary of the method: (§2)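 Jurkat T cells (RPMI 1640, 10% FCS, penicillin/streptomycin) pretreated 1 h with sesquiterpene lactone, first at 10, 20, 50, 100 μM, then 1–5 μM or 200–300 μM as needed. Stimulated 1 h with 200 U/mL TNF-α. Total extracts (Totex high-salt buffer) analysed by EMSA with ³²P-labeled NF-κB oligonucleotide, 25 min at room temperature. IC100 is the lowest tested level fully blocking binding; intermediate values assigned the higher level. Each experiment reproduced at least once.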

[2] = biological target: T1, Nuclear factor NF-kappa-B complex (Homo sapiens); experiment: as §1; type: protein-complex assay; design: unit not given here; summary of the method: as §2

T1 sequence (P19838 whole entry, looked up): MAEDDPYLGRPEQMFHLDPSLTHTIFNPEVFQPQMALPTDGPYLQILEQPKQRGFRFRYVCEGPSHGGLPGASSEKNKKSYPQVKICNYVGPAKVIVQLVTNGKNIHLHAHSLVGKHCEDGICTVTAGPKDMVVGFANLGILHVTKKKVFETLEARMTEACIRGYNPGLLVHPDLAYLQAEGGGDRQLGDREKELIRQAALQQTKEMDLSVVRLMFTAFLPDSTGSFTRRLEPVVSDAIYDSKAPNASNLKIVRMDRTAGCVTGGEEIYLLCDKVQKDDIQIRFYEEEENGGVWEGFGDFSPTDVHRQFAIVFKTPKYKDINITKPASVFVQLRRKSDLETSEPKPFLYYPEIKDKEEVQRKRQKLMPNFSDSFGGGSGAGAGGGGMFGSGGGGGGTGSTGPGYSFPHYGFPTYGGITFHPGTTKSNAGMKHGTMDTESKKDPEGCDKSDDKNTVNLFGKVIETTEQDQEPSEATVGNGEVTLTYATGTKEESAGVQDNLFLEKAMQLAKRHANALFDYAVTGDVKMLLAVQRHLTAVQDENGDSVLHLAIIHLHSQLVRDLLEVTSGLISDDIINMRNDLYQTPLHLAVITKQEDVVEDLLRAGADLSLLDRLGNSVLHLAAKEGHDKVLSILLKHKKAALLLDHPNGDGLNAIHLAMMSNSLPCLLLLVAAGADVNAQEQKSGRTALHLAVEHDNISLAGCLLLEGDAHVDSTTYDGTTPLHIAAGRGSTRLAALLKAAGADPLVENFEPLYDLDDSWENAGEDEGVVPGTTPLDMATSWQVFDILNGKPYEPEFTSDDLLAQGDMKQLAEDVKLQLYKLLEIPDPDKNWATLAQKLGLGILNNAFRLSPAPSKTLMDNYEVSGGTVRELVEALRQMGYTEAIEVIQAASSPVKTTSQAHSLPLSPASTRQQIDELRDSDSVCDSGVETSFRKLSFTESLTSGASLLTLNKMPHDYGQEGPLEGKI
T1 sequence (Q00653 whole entry, looked up): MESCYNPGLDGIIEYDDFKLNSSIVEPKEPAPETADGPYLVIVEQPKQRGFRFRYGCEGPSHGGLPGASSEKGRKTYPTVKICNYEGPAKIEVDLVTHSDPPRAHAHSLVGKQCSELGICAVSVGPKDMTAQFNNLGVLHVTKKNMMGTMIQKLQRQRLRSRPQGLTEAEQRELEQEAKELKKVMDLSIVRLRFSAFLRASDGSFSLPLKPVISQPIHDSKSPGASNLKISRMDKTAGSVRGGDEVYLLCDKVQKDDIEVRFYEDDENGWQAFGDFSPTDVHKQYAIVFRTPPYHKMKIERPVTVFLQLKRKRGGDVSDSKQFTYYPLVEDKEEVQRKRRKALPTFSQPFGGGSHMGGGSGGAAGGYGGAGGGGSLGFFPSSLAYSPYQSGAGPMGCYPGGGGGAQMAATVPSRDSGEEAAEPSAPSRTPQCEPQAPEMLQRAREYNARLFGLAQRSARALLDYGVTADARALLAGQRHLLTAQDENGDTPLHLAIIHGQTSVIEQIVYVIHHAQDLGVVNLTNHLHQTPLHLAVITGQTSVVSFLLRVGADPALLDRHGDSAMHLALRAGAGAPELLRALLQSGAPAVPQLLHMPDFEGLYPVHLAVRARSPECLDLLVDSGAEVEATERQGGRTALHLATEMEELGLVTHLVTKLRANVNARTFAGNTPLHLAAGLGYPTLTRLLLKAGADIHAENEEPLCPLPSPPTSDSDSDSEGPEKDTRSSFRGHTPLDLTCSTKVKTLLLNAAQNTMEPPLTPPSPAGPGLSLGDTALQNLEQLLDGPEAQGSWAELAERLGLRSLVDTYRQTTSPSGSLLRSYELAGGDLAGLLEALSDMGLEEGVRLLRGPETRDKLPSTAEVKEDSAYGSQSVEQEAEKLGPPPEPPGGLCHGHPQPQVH
T1 sequence (Q04206 whole entry, looked up): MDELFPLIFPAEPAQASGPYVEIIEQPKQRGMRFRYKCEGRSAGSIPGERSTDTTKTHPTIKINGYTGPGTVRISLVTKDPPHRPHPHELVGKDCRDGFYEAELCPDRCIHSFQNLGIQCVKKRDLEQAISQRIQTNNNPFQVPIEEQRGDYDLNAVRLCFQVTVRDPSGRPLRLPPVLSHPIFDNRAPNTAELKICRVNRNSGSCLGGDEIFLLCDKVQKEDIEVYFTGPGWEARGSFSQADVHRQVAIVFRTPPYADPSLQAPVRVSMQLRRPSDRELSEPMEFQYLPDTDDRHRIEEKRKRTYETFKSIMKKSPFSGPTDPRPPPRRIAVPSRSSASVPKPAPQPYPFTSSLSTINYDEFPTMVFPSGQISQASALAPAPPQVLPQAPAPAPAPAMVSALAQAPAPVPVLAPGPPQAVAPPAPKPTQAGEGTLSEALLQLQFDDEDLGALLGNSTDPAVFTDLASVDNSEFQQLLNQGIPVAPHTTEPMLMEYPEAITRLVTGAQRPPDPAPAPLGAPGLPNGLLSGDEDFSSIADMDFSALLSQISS

C=C(C)C(=O)O[C@@H]1C[C@@](C)(O)[C@@H]2C(=O)C=C(C)[C@@H]2[C@H]2OC(=O)C(=C)[C@@H]21
IC100 [1]: 20 µM | pIC100 [2]: -1.3

C=C1C(=O)O[C@H]2C/C(CO)=C\CC/C(COC(=O)C(C)C(C)O)=C\C[C@H]12 (some centres undefined)
IC100 [1]: 50 µM | pIC100 [2]: -1.69

C=C1C(=O)O[C@@H]2C[C@@]3(C)[C@H](OC(C)=O)CC[C@](O)(COC(=O)C(C)C)[C@@H]3C[C@H]12
IC100 [1]: 100 µM

C=C(C)C(=O)OC/C1=C/C[C@@H]2C(=C)C(=O)O[C@H]2C/C(CO)=C\CC1
IC100 [1]: 50 µM | pIC100 [2]: -1.3

C=C(C)C(=O)O[C@H]1/C(C=O)=C\CC/C(COC(C)=O)=C\[C@H]2OC(=O)C(=C)[C@@H]2[C@@H]1O
IC100 [1]: 5 µM | pIC100 [2]: -0.69

C=C1C(=O)O[C@@H]2C[C@@H](C)[C@@H]3C=CC(=O)[C@@]3(C)[C@@H](OC(=O)C(C)C)[C@H]12
IC100 [1]: 20 µM

C=C1C(=O)O[C@@H]2C[C@H](C)[C@@H]3CC(=O)C(C)=C3C[C@H]12
IC100 [1]: 50 µM

C=C1[C@H](O)C[C@H](O)[C@]2(C)CC[C@H]3C(=C)C(=O)O[C@@H]3[C@@H]12
IC100 [1]: 100 µM

C=C1C(=O)O[C@@H]2C3=C(C(=O)C[C@@H]3C)[C@@H](C)CC[C@@H]12
IC100 [1]: 20 µM | pIC100 [2]: -1.3

C=C1[C@H](O)C[C@@H](O)[C@]2(C)CC[C@H]3C(=C)C(=O)O[C@@H]3[C@@H]12
IC100 [1]: 200 µM

C=C1C(=O)O[C@@H]2C[C@@H](C)[C@@H]3[C@@H](OC(C)=O)C[C@@H](O)[C@@]3(C)C[C@H]12
IC100 [1]: 200 µM

C=C(C)C(=O)O[C@H]1[C@H]2C(=C)C(=O)O[C@@H]2/C=C(/C)CC/C=C(/C=O)[C@@H]1O
IC100 [1]: 10 µM | pIC100 [2]: -1

C=C1C(=O)O[C@H]2C[C@]3(C)O[C@@H]3C[C@@H](OC(C)=O)C3=C[C@@H](OC3=O)[C@H]12
IC100 [1]: 10 µM | pIC100 [2]: -1

C=C(C)C(=O)O[C@@H]1/C=C(/C=O)CCCC(=C)[C@H](O)[C@H]2OC(=O)C(=C)[C@@H]21
IC100 [1]: 5 µM | pIC100 [2]: -0.69

C=C(C)C(=O)O[C@H]1C[C@@]2(C)OC(=CC2=O)C(=C)[C@@H](Cl)[C@H]2OC(=O)C(=C)[C@@H]21
IC100 [1]: 5 µM | pIC100 [2]: -0.69

C=C1C(=O)O[C@@H]2/C=C(/C)CC/C=C(/C)CC[C@@H]12
IC100 [1]: 50 µM

C=C1C(=O)O[C@@H]2/C=C(/C)CC/C=C(/C)CC[C@@]12O
IC100 [1]: 10 µM | pIC100 [2]: -1

C=C1C(=O)C=C2[C@H]1C[C@@H]1C(=C)C(=O)O[C@H]1C[C@@H]2C
IC100 [1]: 5 µM | pIC100 [2]: -0.69

CC[C@@H](C)[C@@]1(O)O[C@H]2C[C@@]3(C)OC(=CC3=O)/C(COC(C)=O)=C\[C@H]3OC(=O)[C@@]1(C)C23 (some centres undefined)
IC100 [1]: 5 µM | pIC100 [2]: -0.69

C=C1C(=O)O[C@@H]2/C=C(/CO)C3=CC(=O)[C@@](C)(C[C@@H](OC(=O)/C(C)=C/C)[C@@H]12)O3
IC100 [1]: 5 µM | pIC100 [2]: -0.69

C=C1C(=O)O[C@H]2[C@H]1[C@H](OC(=O)C(C)C)[C@@H](OC(C)=O)/C(C=O)=C\CCC1(CO1)[C@@H]2O (some centres undefined)
IC100 [1]: 5 µM | pIC100 [2]: -0.69

C=C1C(=O)O[C@@H]2C[C@@H](C)[C@@H]3CCC(=O)[C@@]3(C)C[C@H]12
IC100 [1]: 50 µM

C[C@@H]1C[C@H]2OC(=O)[C@@H](C)[C@H]2[C@H](O)[C@]2(C)C(=O)C=C[C@@H]12
IC100 [1]: 200 µM

C=C(C)C(=O)O[C@H]1C[C@@]2(C)OC(=CC2=O)C(=C)[C@@H](O)[C@H]2OC(=O)C(=C)[C@@H]21
IC100 [1]: 10 µM | pIC100 [2]: -1

C=C1[C@@H]2[C@H]3OC(=O)C(=C)[C@@H]3CCC(=C)[C@@H]2C[C@@H]1OC(=O)C=C(C)C
IC100 [1]: 200 µM | pIC100 [2]: -2.3

C=C1C(=O)O[C@H]2C/C(CO)=C\CC/C(COC(=O)C(C)CO)=C\C[C@H]12 (some centres undefined)
IC100 [1]: 100 µM | pIC100 [2]: -2

C=C1C(=O)O[C@@H]2/C=C(/C)C3=CC(=O)[C@@](C)(C[C@@H](OC(=O)/C(C)=C/C)[C@@H]12)O3
IC100 [1]: 5 µM | pIC100 [2]: -0.69

C=C1C(=O)O[C@H]2[C@H]1[C@@H](OC(=O)/C(C)=C/C)C/C(C)=C\[C@@]1(OC)C=C(C)[C@@H]2O1
IC100 [1]: 10 µM | pIC100 [2]: -1

C=C1C(=O)O[C@]23C[C@H]1CCC(CO)=C2C(=O)C=C3C
IC100 [1]: 50 µM

C=C1C(=O)O[C@@H]2C[C@@]3(C)CC(=O)C(OC(C)=O)=C(C)C3C[C@H]12 (some centres undefined)
IC100 [1]: 100 µM

C=C(C)C(=O)O[C@@H]1C[C@]2(C)CC[C@@](O)(O2)[C@@H](C)C[C@H]2OC(=O)C(=C)[C@H]12
IC100 [1]: 200 µM | pIC100 [2]: -2.3

C=C(C)C(=O)O[C@@H]1C[C@]2(C)CC[C@@](O)(O2)/C(C)=C\[C@H]2OC(=O)C(=C)[C@@H]21
IC100 [1]: 50 µM | pIC100 [2]: -1

C=C(C)C(=O)O[C@@H]1C[C@@]2(C)OC(=CC2=O)/C(C)=C\[C@H]2OC(=O)C(=C)[C@@H]21
IC100 [1]: 10 µM | pIC100 [2]: -1

C=C1C(=O)O[C@H]2/C=C(\C)[C@@H](O)CC/C(C)=C/C[C@H]12
IC100 [1]: 200 µM | pIC100 [2]: -2

C=C1C(=O)C[C@H]2C(=C)C(=O)O[C@@H]2/C=C(/COC(=O)C(C)C)CC[C@H]1OC
IC100 [1]: 25 µM | pIC100 [2]: -1.39
